Data: PMC7610535 (Nature chemical biology, 2020)
Residue numbers refer to the chain shown, from its start.

Tests used:
[1] = biological target: AURORA-B (Homo sapiens, UniProt Q96GD4); test: AURORA-B-NanoLuc target engagement assay; type: binding; details: AURORA-B EC50 (µM), HEK293 cells, energy transfer probe, 2 hours, mean ± s.e.m, n = 2
[2] = biological target: T1, AURORA-A (Homo sapiens, UniProt O14965); test: Immunoblot of AURORA-A in compound-treated MV4-11 cells; type: cell-based; details: 6 hours
T1 sequence (O14965 1-403): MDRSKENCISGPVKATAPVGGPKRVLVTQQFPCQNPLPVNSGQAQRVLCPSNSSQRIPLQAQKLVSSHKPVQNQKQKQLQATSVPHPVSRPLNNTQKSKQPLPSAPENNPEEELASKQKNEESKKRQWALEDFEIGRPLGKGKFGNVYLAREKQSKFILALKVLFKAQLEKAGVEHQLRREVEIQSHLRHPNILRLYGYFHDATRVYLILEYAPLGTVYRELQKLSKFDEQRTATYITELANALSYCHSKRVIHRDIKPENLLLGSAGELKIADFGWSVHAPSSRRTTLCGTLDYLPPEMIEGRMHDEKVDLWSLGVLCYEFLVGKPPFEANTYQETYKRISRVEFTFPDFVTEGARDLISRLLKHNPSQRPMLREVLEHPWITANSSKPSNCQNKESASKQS

[3] = biological target: T1, AURORA-A; test: Quantitative SILAC mass spectrometry: AURORA-A level in MV4-11 cells; type: cell-based; details: 0.1 µM, 6 hours
[4] = biological target: CEREBLON thalidomide-binding domain (TBD) (Homo sapiens, UniProt Q96SW2); test: Isothermal titration calorimetry, CEREBLON-TBD into JB170
CEREBLON thalidomide-binding domain (TBD), sequence (Q96SW2 320-428): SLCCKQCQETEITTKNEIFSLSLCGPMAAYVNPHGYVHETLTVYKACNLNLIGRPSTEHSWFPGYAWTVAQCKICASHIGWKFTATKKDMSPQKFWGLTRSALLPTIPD

[5] = biological target: AURORA-A/CEREBLON(TBD) complex (Homo sapiens, UniProt O14965+Q96SW2); test: Isothermal titration calorimetry, ternary complex; type: binding
AURORA-A/CEREBLON(TBD) complex, sequence (Q96SW2 320-428, one chain of several): as the sequence (Q96SW2 320-428) above

[6] = tested on: MV4-11 cells; test: BrdU/PI flow cytometry, cell cycle distribution of MV4-11 cells; type: cell-based, human; details: 0.5 µM, 12 hours
Method in brief: (§1)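 Cells were pulsed with 10 µM BrdU for 1 h, washed in ice-cold PBS and fixed overnight in 80% ethanol at −20 °C. After a 1% BSA/PBS-T wash, they were stained 30 min at 37 °C with RNase A (24 µg/ml) and propidium iodide (54 µM), then analysed by flow cytometry. For IMR5, the EtOH-treated cells of the doxycycline-inducible line served as the non-overexpressing cells.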

[7] = tested on: IMR5 cells; test: BrdU/PI flow cytometry, cell cycle distribution of IMR5 cells; type: cell-based, human; details: IMR5 cells without ectopic AURORA-A, 1 µM, 18 hours
Method in brief: as §1

[8] = alamarBlue cell viability assay, MV4-11 cells; type: cell-based; details: human
Method in brief: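 MV4-11 cells (6 x10^3 per well) were exposed for various times, with compound refreshed every 24 h. Viability was read with alamarBlue HS reagent as fluorescence (excitation 550 nm, emission 600 nm).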

[9] = tested on: MV4-11 cells; test: Annexin/PI flow cytometry, MV4-11 cells; type: cell-based, human; details: 0.5 µM, 72 hours
Method in brief: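 MV4-11 cells were collected together with their culture medium, washed in ice-cold PBS and stained with Annexin V/Pacific Blue in HEPES/NaCl/CaCl2 binding buffer for 15 min at room temperature in the dark. Propidium iodide in buffer was added before flow cytometry. Early (annexin+, PI−) and late (annexin+, PI+) apoptotic cells were counted over 50,000 events.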

[10] = biological target: T2, AURORA-A^P191W (Homo sapiens, UniProt O14965, P191W); test: HiBiT assay of AURORA-A^P191W in MV4-11 cells; type: cell-based; details: 6 hours
T2 sequence (O14965 1-403 P191W): T1 sequence (O14965 1-403) with P191W
Method in brief: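 HiBiT-tagged wild-type or mutant AURORA-A was expressed stably in MV4-11 cells (infected twice, 24 h apart, selected 72 h after infection). Cells were exposed to serial dilutions of the test compound for 6 h and lysed with lytic detection reagent containing the LgBiT fragment. Luminescence was then read. DC50 and DCmax were derived from the concentration–response data.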

[11] = biological target: T3, AURORA-A^T217D (Homo sapiens, UniProt O14965, T217D); test: Immunoblot of HA-tagged AURORA-A^T217D in IMR5 cells; type: cell-based; details: 24 hours
T3 sequence (O14965 1-403 T217D): T1 sequence (O14965 1-403) with T217D
Method in brief: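 IMR5 cells expressing HA-tagged AURORA-A T217D or wild-type AURORA-A were exposed to graded concentrations for 24 h. RIPA lysates (20 min, 4 °C) were cleared and BCA-quantified. Equal protein was resolved by Bis-Tris PAGE and transferred to PVDF. Membranes were blocked 1 h in 5% milk/TBS-T and probed for HA-tagged AURORA-A overnight at 4 °C.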

[12] = biological target: AURORA-B^E162T (Homo sapiens, UniProt Q96GD4, E161T); test: Immunoblot of HA-tagged AURORA-B swap mutant in MV4-11 cells; type: cell-based; details: 6 hours
AURORA-B^E162T, sequence (Q96GD4 1-345 isoform Q96GD4-5 E162T): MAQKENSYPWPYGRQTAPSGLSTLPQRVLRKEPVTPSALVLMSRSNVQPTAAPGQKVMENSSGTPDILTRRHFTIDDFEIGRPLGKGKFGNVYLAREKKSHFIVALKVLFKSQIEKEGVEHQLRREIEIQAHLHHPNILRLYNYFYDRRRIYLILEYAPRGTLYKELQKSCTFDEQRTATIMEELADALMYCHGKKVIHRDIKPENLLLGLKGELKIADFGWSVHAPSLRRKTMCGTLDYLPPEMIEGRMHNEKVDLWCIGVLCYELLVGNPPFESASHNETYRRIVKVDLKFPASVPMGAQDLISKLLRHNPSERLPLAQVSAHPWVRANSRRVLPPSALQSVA

[13] = biological target: T4, AURKA (Homo sapiens, UniProt O14965); test: Kinobead selectivity profiling: AURKA; type: binding
T4 sequence (O14965 1-403): T1 sequence (O14965 1-403)

AURORA-B, sequence (Q96GD4 whole entry): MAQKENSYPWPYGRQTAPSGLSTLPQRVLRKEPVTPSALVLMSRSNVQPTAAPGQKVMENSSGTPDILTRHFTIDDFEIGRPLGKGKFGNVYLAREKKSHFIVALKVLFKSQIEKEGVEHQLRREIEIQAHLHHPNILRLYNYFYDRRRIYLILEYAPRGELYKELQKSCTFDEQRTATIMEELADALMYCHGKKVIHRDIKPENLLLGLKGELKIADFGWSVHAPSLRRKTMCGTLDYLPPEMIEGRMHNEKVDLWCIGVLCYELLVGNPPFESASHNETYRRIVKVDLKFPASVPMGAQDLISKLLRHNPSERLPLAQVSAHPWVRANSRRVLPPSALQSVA

SMILES: COc1cc(Nc2ncc3c(n2)-c2ccc(Cl)cc2C(c2c(F)cccc2OC)=NC3)ccc1C(=O)NCCOCCOCCNC(=O)COc1cccc2c1C(=O)N(C1CCC(=O)NC1=O)C2=O (stereo not drawn) [JB170]
- EC50 [1]: 1.4 µM
- reduction of AURORA-A levels (in words) ([2]; 10 nM): reduced AURORA-A levels modestly
- reduction of AURORA-A levels (in words) ([2]; 100 nM and 1 µM): substantial degradation
- degrader activity on co-incubation with alisertib or thalidomide [2]: abolished its degrader activity
- depletion of AURORA-A under proteasomal inhibition by MG132 ([2]; MG132 10 µM): completely blocked
- depletion of AURORA-A under inhibition of cullin neddylation by MLN4924 ([2]; MLN4924 3 µM): completely blocked
- decrease of AURORA-A levels compared to alisertib-treated cells [3]: 73%
- decrease of AURORA-A levels compared to untreated cells [3]: 57%
- Kd [4]: 6880 nM
- Kd [5]: 183 nM
- cell cycle distribution [6]: delayed or arrested S-phase progression
- cell cycle distribution [7]: induced an accumulation of BrdU-negative cells in S-phase, but did not induce G2/M arrest
- viability at 72 h, 1 µM [8]: 32%
- annexin-positive cells [9]: 56%
- JB170-mediated depletion of AURORA-A^P191W [10]: abolished JB170-mediated depletion
- JB170-mediated depletion of AURORA-A^T217D [11]: largely abrogated
- JB170-mediated degradation of AURORA-B^E162T with respect to AURORA-A [12]: strongly attenuated
- Kd [13]: 99 nM
